# Screening results as filed in PubChem BioAssay.
# UBC13 inh – UBC13 polyubiquitin chain formation inhibitors, primary screen, biochemical, TR-FRET, uHTS. Ubiquitin-conjugating enzyme E2 N (Homo sapiens), P61088. inhibition, % at 20 µM. hit rate 0.47% among 330,000. AID 485273, 2010; in the data active = inhibition above about 45%, passing the limit was not always enough
# Apaf-1 inh – inhibitors of human Apaf-1 apoptosome, primary screen, biochemical, DEVD-Rh110 fluorescence, uHTS. inhibition, % at 20 µM. Apoptotic protease-activating factor 1 (Homo sapiens), O14727. hit rate 0.71% among 330,000. reconstituted apoptosome caspase-3 activity; active = inhibition of at least 40% at 20 µM
# Target sequence (O14727 whole entry, looked up): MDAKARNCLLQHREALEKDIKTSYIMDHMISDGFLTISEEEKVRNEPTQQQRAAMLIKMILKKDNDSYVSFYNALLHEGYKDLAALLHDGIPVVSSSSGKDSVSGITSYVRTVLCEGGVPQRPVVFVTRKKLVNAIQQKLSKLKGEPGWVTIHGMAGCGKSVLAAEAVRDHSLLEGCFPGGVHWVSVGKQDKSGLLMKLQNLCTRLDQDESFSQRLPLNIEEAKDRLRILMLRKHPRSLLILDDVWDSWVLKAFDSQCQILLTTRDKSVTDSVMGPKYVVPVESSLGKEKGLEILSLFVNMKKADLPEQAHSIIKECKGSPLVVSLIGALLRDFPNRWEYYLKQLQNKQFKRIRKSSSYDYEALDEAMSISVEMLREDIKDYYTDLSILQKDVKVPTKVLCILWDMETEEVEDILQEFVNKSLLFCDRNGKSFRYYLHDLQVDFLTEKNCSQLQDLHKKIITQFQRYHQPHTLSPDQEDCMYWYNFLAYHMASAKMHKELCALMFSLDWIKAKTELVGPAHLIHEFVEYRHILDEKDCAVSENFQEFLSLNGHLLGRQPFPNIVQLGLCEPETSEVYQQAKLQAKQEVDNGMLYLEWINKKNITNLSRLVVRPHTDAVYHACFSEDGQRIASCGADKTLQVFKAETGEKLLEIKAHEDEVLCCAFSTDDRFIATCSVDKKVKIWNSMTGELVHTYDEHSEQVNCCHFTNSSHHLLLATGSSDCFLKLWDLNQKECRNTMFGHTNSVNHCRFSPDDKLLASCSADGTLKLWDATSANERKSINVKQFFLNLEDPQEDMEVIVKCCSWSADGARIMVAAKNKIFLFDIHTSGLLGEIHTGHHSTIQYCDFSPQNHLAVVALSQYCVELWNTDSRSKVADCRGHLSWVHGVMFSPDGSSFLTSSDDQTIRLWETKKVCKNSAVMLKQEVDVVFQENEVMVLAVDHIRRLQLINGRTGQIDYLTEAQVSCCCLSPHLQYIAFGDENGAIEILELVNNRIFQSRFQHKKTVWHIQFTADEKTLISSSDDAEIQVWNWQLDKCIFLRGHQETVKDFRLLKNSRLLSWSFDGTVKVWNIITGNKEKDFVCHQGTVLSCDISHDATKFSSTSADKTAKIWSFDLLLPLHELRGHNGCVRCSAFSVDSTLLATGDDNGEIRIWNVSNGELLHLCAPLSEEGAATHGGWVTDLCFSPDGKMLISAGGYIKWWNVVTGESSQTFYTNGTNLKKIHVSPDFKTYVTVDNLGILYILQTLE
#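 System – cell-free apoptosome with Apaf-1, procaspase-3 and caspase-9 · Buffer or medium – pH 7.5 Hepes buffer with CHAPS, BSA, DTT · Also added – cytochrome c with DEVD-Rh110 · Times – 30 min compound preincubation, 50 min activation, room temperature · Technique – Rh110 fluorescence intensity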
# UPR XBP1 act – activators of adaptive XBP1 UPR arm, primary screen, cell-based, CHO-XBP1 luciferase reporter, luminescence, uHTS. IRE1-XBP1 UPR activation; percent of tunicamycin response, DMSO as zero. activation, % at 20 µM. hit rate 0.33% among 330,000. AID 463104, 2010;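 active = versus positive control, 20 µM dose yields 30% or more activation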
#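 incubation = overnight seeding at 37 °C, 6 h compound treatment at 37 °C | assay system = CHO-XBP1 cells stably carrying IRE1-XBP1-driven luciferase reporter | input = 1000 cells per well | detection = luciferase luminescence | dosing = single point, 20 µM final compound, 1% DMSO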
# CHOP UPR activ – activators of apoptotic CHOP UPR arm, primary screen, cell-based, CHO-CHOP luciferase reporter, luminescence, uHTS; UPR activation; percent of tunicamycin response over DMSO baseline; hit rate 0.34% among 330,000; activation, % at 10 µM;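 active = at 10 µM dose, activation of 40% or more, normalized to positive control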
#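 Evaluation: % reporter activation, DMSO baseline versus tunicamycin full activation; System: CHO-CHOP luciferase reporter cell line; Input: 500 cells/well; Incubation: 6 h compound treatment, 37 °C; Measured by: Steady-Glo luciferase luminescence; Dosing: one dose, 10 µM in 0.5% DMSO; Buffer or medium: F12 medium, 10% FBS; Benchmarks: positive tunicamycin 10 µg/mL, negative DMSO alone.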
# Mdm2 MdmX PPI – inhibitors of human Mdm2-MdmX association, primary screen, cell-based, luminescence, split luciferase, SaOS-2, uHTS | AID 485346, 2010 | Protein Mdm4 (Homo sapiens) + E3 ubiquitin-protein ligase Mdm2 (Homo sapiens), … | hit rate 3% among 330,000 | inhibition, % at 8 µM | SaOS-2 split-luciferase Mdm2/MdmX complementation;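 active = inhibition of at least 50% at 8 µM in the primary screen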
# Casp3 counter – CASP3 inhibitor validation, counterassay for project on UBE2N polyubiquitination blockers, biochemical, one dose. shares compounds with UBC13 inh. Recombinant caspase-3, Caspase-Glo 3/7 luminescence, 60 min. inhibition, % at 20 µM. hit rate 4% among 1,400. AID 488856, 2010;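 active = mean inhibition across replicates above about 26%, limit read from the data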
# UBC13 confirm – UBC13 polyubiquitination inhibitors, single-point retest, confirmation, biochemical, TR-FRET, single concentration; shares compounds with UBC13 inh; inhibition, % at 10 µM; hit rate 68% among 1,400; AID 488859, 2010; in the data active = inhibition above about 45%
# Mdm2 MdmX conf – Mdm2-MdmX complex disruptors, retested hits, confirmation, luminescence, single concentration; shares compounds with Mdm2 MdmX PPI; hit rate 55% among 10,000; inhibition, % at 8 µM; Mdm2-MdmX binding, luminescent assay; in the data active = inhibition above about 40%
# Full FLuc ctr – full-length luciferase signal inhibition, confirmation, counter-screen for Mdm2/MdmX interaction inhibitor project, cell-based, single concentration, SaOS-2; hit rate 77% among 6,200; inhibition, % at 8 µM; shares compounds with Mdm2 MdmX PPI; SaOS-2 full-length luciferase counterscreen, luminescence;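 active = mean inhibition at 8 µM reaching about 37%, which flags the compound as non-specific, limit read from the data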;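 also: p53-null SaOS-2 cells with luciferase driven by a doxycycline-inducible promoter; compound on cells about two nights before reading with doxycycline added after day one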
# Apaf-1 inh conf2 – Apaf-1 inhibitors, single-dose retest, confirmation, biochemical, fluorescence, DEVD-Rh110, 20 µM | hit rate 25% among 1,800 | AID 504614, 2011 | inhibition, % at 20 µM | shares compounds with Apaf-1 inh | reconstituted apoptosome, caspase-3 DEVD-Rh110 fluorescence;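 active = mean inhibition of at least 40% at 20 µM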
# Rh110 quench – Rh110 fluorescence interference by putative Apaf-1 inhibitors, confirmation, artefact control for Apaf-1 inhibitor project, biochemical, 20 µM; shares compounds with Apaf-1 inh; quenched caspase reaction; activation (fluorescence interference), % at 20 µM; 1,800 tested, under 10 active;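 active = signal rise of 40% or more at 20 µM, treated as a fluorescence artifact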
# Fluor interf inh – fluorescence interference of Apaf-1 inhibitor hits, dose response, artefact control for Apaf-1 inhibitor project. shares compounds with Apaf-1 inh. IC50, µM. fluorescence interference counterscreen, Apaf-1 assay format. 460 tested, under 10 active; call rule not given here
# Hits are given with their value; i = inactive; nt = no result given. Rows were chosen to be rich in hits. Some 4.1% of all compounds tested hit in one or more screens of this group.
SMILES,UBC13 inh,Apaf-1 inh,UPR XBP1 act,CHOP UPR activ,Mdm2 MdmX PPI,Casp3 counter,UBC13 confirm,Mdm2 MdmX conf,Full FLuc ctr,others
COc1cc(/C=C/c2nc3ccccc3c(=O)n2-c2ccc(O)cc2)ccc1O,i,i,i,i,77.4,nt,nt,45.9,95.1,
Cc1ccc2c(c1)C1CN(C)CCC1N2C(=O)CCCN1C(=O)c2cccc3cccc(c23)C1=O (configuration not stated),88.8,i,i,i,50.8,i,100.8,i,nt,
C=C1C(=O)O[C@H]2C[C@@H](C)[C@@H]3C=CC(=O)[C@@]3(C)C[C@H]12,i,i,i,i,100.3,nt,nt,96.1,53.2,
O=c1c2ccccc2nc(/C=C/c2ccccc2O)n1-c1ccccc1O,i,i,i,i,82.0,nt,nt,56.4,63.5,
Cc1ccc(-n2c(/C=C/c3ccccn3)nc3ccccc3c2=O)cc1,i,i,i,i,58.5,nt,nt,i,nt,
COc1cccc(C2CC3C(=O)C=CC2N3Cc2ccccc2)c1 (configuration not stated),i,i,i,i,i,nt,nt,nt,nt,
Cn1cnc(CCN)c1,i,i,i,i,i,nt,nt,nt,nt,
Cc1ccc(OCCOc2cccc(C=C3C(=O)NC(=O)NC3=O)c2)c(C)c1,i,i,i,i,i,nt,nt,nt,nt,
CCCCCn1c(=O)c(C(=O)Nc2ccccc2S(N)(=O)=O)c(O)c2ccccc21,i,i,i,i,i,nt,nt,nt,nt,
O=C1C(Cc2cnc[nH]2)NC(=S)N1c1ccccc1 (configuration not stated),86.5,i,i,i,i,i,103.8,nt,nt,
CC(=O)C1CCC2C3CCC4CC(O)CCC4(C)C3CCC12C (configuration not stated),i,i,i,i,i,nt,nt,nt,nt,
O=C(c1ccc(-c2ccccc2)cc1)C1CCCN(Cc2ccn[nH]2)C1 (configuration not stated),i,i,i,i,i,nt,nt,nt,nt,
O=C1CCCN1C(=O)c1cncc(Br)c1,i,i,i,i,i,nt,nt,nt,nt,
CCNC(=O)NC(=O)C(C)OC(=O)c1c(C)nn(Cc2ccccc2Cl)c1Cl (configuration not stated),i,i,i,i,i,nt,nt,nt,nt,
N[C@@H]1CCCC[C@H]1N.O=C(O)C(=O)O.[Pt],i,i,i,i,i,nt,nt,nt,nt,
CCCCn1c(=O)c(C(=O)Nc2ccccc2S(N)(=O)=O)c(O)c2ccccc21,52.7,i,i,i,51.9,i,i,48.2,39.5,
O=C(O)C1Cc2ccccc2N2CCCC12 (configuration not stated),i,i,i,i,i,nt,nt,nt,nt,
Cc1ccc(C(=O)N[C@@H](C)CN2C3=NC[C@H](Cc4ccccc4)N3C[C@H]2Cc2ccc(O)cc2)cc1Br,65.1,i,i,i,97.7,i,64.6,57.5,56.7,
Cc1ccc2c(c1)N(C(=O)CCC(=O)N1CCC3(CC1)OCCO3)CCO2,i,i,i,i,i,nt,nt,nt,nt,
CCCCCCCCn1sccc1=O,i,i,i,i,80.2,nt,nt,i,nt,
Cc1ccc(C(=O)N[C@@H](C)CN2C3=NC[C@@H](Cc4ccccc4)N3C[C@H]2Cc2ccc(O)cc2)cc1Br,77.0,i,i,i,69.4,i,75.7,i,nt,
Clc1ccc(C(c2ccc(Cl)cc2)n2cc[n+](CC(OCc3ccc(Cl)cc3Cl)c3ccc(Cl)cc3Cl)c2)cc1 (configuration not stated),104.2,89.5,i,i,100.4,i,105.6,69.8,i,Apaf-1 inh conf2=78.9;Rh110 quench=i;Fluor interf inh=i
C=C1C(=O)O[C@@H]2C[C@@H](C)[C@@H]3C=CC(=O)[C@@]3(C)[C@@H](OC(=O)CC(=O)O[C@H]3[C@@H]4C(=C)C(=O)O[C@@H]4C[C@@H](C)[C@@H]4C=CC(=O)[C@]43C)[C@H]12,i,i,i,i,97.0,nt,nt,100.3,i,
CNCC(O)c1cc(OCc2ccccc2)c(OCc2ccccc2)cc1F (configuration not stated),52.6,i,i,i,81.7,i,i,i,nt,
C1=CC(Cc2cncs2)c2ccccc21 (configuration not stated),i,i,i,i,i,nt,nt,nt,nt,
CCCCCCCSc1cc(OC)c(CCN(C)C)cc1OC,49.9,56.3,i,i,73.9,i,56.1,i,nt,Apaf-1 inh conf2=i;Rh110 quench=i
Clc1ccc(COC(Cn2ccnc2)c2ccc(Cl)cc2Cl)cc1 (configuration not stated),49.6,i,i,i,i,i,i,nt,nt,
C[C@]12CCC3C(CC[C@H]4C[C@@H](O)CC[C@]34C)C1CC[C@@H]2OC(=O)[C@H](N)CCCCN (some centres not stated),105.2,i,i,i,i,i,106.5,nt,nt,
CCOC(=O)c1c(C=O)c2ccccc2n1Cc1ccccc1,i,i,i,i,i,nt,nt,nt,nt,
CCn1nc(-c2ccccc2)nc2c(=O)n(C)c(=O)nc1-2,i,97.8,i,i,73.8,nt,nt,72.8,i,
